Test results taken from ChEMBL document CHEMBL1147441, “A new series of potent oxindole inhibitors of CDK2” (Bioorg Med Chem Lett, 2004).

How the values were obtained:
[1] = test system: MDA-MB-435; test: In vitro inhibition of MDA MB 435 (human breast cancer) cell proliferation.; type: functional, cell-based
Method in brief: (§1)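 MTT-based proliferation assay run on tumour cells. IC50 values were taken from a single experiment.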

[2] = test system: SW480; test: In vitro inhibition of SW480 (human colon cancer) cell proliferation.; type: functional, cell-based; method in brief: as §1
[3] = molecular target: Cyclin-dependent kinase 2/cyclin E (Homo sapiens, UniProt P24941); test: In vitro inhibition of recombinant Cyclin Dependent Kinase-2/Cyclin E.; type: protein-complex assay

Row | SMILES | IC50 [1] [nM] | IC50 [2] [nM] | IC50 [3] [nM]
1 | COc1cc[nH]c1/C=C1\C(=O)Nc2ccc(F)c(C#C[C@@H](O)[C@@H](N)[C@@H](C)O)c21 | 400 | 140 | 
2 | CNCC#Cc1c(F)ccc2c1/C(=C/c1[nH]ccc1OC)C(=O)N2 | 490 | 150 | 4

Now those with a lower IC50 [1], led by results:

Row | IC50 [1] [nM] | IC50 [2] [nM] | IC50 [3] [nM] | SMILES
3 | 300 | 210 | 9 | COc1cc[nH]c1/C=C1\C(=O)Nc2ccc(F)c(C#C[C@@H](N)[C@@H](C)O)c21
4 | 190 | 400 | 26 | COc1cc[nH]c1/C=C1\C(=O)Nc2ccc(F)c(C#C[C@H](C)O)c21
5 | 31 | 40 | 2 | COc1cc[nH]c1/C=C1\C(=O)Nc2ccc(F)c(C#C[C@@H]3CCCN3)c21
